Measured values published in ChEMBL document CHEMBL3792376, “Exploiting the Chromone Scaffold for the Development of Inhibitors of Corticosteroid Biosynthesis” (J Med Chem, 2016).

Columns and labels:
[1] = target: T1, Cytochrome P450 11B1, mitochondrial (Homo sapiens, UniProt P15538); assay: Inhibition of human CYP11B1 expressed in V79 MZh cells using [1,2-3H]-11-deoxycorticosterone as substrate for 6 hrs by HPTLC analysis; type: cell-based, V79MZh
T1 sequence (P15538 whole entry): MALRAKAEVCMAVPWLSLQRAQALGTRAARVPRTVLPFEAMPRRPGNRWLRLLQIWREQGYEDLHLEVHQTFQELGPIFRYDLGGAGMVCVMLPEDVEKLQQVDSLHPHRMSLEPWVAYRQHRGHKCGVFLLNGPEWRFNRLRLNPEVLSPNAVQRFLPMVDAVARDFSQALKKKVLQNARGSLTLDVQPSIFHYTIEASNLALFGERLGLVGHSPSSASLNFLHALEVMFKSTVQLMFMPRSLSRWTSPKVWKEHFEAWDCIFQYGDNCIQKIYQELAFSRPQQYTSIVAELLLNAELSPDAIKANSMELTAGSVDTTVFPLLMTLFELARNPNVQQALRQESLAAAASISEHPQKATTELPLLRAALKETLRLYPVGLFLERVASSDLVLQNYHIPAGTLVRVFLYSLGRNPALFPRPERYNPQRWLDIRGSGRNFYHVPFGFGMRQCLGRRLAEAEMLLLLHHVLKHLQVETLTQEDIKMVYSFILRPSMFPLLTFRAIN
Outline: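 Hamster fibroblast V79 MZh cells stably expressing human CYP11B1, grown to confluence in 6-well plates. Radiolabelled deoxycorticosterone at 100 nM, test inhibitor across a concentration range, 6 h incubation. Supernatant extracted with chloroform and centrifuged. Steroids redissolved in chloroform and separated by HPTLC. IC50 is the mean of at least three experiments, relative SD below 25%.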

[2] = target: T2, Cytochrome P450 11B2, mitochondrial (Homo sapiens, UniProt P19099); assay: Inhibition of human CYP11B2 expressed in V79 MZh cells using [1,2-3H]-11-deoxycorticosterone as substrate for 30 mins by HPTLC analysis; type: cell-based, V79MZh
T2 sequence (P19099 whole entry): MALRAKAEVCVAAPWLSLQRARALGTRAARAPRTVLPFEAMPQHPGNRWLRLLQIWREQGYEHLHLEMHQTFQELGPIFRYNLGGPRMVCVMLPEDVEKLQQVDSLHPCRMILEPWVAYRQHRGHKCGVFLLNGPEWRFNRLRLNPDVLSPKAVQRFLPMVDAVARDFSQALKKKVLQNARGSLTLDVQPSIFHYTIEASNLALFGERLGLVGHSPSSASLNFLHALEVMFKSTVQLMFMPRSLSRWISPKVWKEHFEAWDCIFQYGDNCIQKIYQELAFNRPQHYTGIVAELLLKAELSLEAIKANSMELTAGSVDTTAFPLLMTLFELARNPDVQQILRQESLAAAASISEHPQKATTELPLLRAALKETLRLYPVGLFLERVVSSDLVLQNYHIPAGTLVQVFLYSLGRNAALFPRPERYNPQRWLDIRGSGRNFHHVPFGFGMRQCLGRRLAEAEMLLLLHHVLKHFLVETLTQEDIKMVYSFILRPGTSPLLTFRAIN
Outline: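 Confluent V79 MZh hamster fibroblasts expressing human CYP11B2, in 6-well plates. Reaction started with [1,2-3H]-11-deoxycorticosterone (100 nM) plus inhibitor at several concentrations and run 30 min. Chloroform extraction of supernatant, then HPTLC of steroids. Mean of ≥3 experiments, relative SD <25%.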

Homo sapiens = species: Homo sapiens; assay: Selectivity index, ratio of IC50 for human CYP11B2 to IC50 for human CYP11B1
Outline: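 Calculated as IC50(CYP11B2)/IC50(CYP11B1). Both IC50s come from V79 MZh hamster fibroblasts expressing the human enzyme, with 100 nM radiolabelled deoxycorticosterone: 6 h for 11B1 and 30 min for 11B2. Readout by HPTLC.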

Aromatase = target: T3, Aromatase (Homo sapiens, UniProt P11511); assay: Inhibition of human placental CYP19 using [1beta-3H]-androstenedione as substrate for 3 hrs measured as formation of [3]H2O in presence of NADPH
T3 sequence (P11511 whole entry): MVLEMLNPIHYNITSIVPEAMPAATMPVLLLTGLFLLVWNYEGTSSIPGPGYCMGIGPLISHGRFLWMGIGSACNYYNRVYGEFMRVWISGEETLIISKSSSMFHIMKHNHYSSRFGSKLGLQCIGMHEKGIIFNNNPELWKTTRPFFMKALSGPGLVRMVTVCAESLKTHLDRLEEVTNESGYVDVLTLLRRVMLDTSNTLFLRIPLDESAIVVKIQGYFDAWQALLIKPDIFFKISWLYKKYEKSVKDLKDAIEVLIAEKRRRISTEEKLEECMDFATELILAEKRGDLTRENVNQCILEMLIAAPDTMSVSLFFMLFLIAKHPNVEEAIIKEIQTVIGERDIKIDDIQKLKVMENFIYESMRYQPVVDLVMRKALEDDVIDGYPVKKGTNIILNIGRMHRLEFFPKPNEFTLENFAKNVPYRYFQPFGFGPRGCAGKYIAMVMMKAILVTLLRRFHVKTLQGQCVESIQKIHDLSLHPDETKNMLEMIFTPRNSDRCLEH
Outline: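 Microsomes from fresh human term placenta. [1β-3H]androstenedione 500 nM, NADPH, glucose 6-phosphate and dehydrogenase plus inhibitor in 0.05 M phosphate pH 7.4, preincubated 5 min at 30 °C. Started with microsomal protein and run 3 h. Ethyl acetate stop, HgCl2, dextran-coated charcoal to remove steroids. 3H2O released measured. Mean of ≥3 experiments, RSD <25%.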

[3] = target: T4, Steroid 17-alpha-hydroxylase/17,20 lyase (Homo sapiens, UniProt P05093); assay: Inhibition of human CYP17 expressed in Escherichia coli co-transfected with rat NADPH-P450 reductase using progesterone as substrate for 30 mins measured as formation of 17alpha-hydroxyprogesterone and 16alpha-hydroxyprogesterone in presence of NADPH
T4 sequence (P05093 whole entry): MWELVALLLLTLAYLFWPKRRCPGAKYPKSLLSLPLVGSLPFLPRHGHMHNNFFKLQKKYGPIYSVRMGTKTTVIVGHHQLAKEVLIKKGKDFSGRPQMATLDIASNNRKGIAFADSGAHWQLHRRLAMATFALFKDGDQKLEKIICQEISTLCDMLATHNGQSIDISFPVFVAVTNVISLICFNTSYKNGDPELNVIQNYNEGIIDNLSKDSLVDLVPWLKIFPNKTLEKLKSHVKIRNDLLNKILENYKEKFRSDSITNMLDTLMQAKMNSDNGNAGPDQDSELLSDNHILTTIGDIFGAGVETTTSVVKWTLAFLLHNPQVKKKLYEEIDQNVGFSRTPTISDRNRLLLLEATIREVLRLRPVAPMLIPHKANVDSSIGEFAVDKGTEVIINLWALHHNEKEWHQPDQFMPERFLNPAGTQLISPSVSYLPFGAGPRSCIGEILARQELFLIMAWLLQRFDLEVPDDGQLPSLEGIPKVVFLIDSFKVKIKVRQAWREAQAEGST
Outline: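 Membrane pellet from E. coli co-expressing human CYP17 and rat NADPH-P450 reductase (lysozyme, sonication, 4 °C). Progesterone 25 μM with NADPH-generating system (NADP+, glucose 6-phosphate, G6P dehydrogenase) and inhibitor, preincubated 5 min at 37 °C. Membranes added, 30 min at 37 °C. Acid quench, ethyl acetate extraction. Readout: 17α- and 16α-hydroxyprogesterone formed. Mean of ≥3 runs.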

[4] = Cytotoxicity against HEK293 cells assessed as cell viability upto 100 times IC50 concentration for 3 hrs by MTT assay; type: cell-based; details: human, read-out: Activity
Outline: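 HEK293 cells in DMEM with 10% FCS, exposed to 0.1 and 1 μM compound for 3 h at 37 °C, 5% CO2, humidified. Then MTT (5 mg/mL stock in PBS) added for a further 3 h. Stopped and lysed with 10% SDS in 0.01 N HCl. Viability from MTT reduction, expressed as % of control.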

Structure (SMILES) | IC50 [1] | IC50 [2] | Ratio IC50 (Homo sapiens) | IC50 (Aromatase) | IC50 [3] | viability at 3 h [4]
O=c1c(Cc2cccnc2)coc2ccccc12 | > 10000 nM | > 10000 nM |  |  |  | 
O=c1c(Cc2cccnc2)coc2cc(F)ccc12 | > 10000 nM | > 10000 nM |  |  |  | 
O=c1c(Cn2ccnc2)coc2cc(F)ccc12 | 86.9 nM | 214 nM | 2.5 |  |  | 
COc1ccc2c(=O)c(Cn3ccnc3)coc2c1 | 372 nM | 768 nM | 2.1 |  |  | 
O=c1cc(Cn2ccnc2)oc2cc(F)ccc12 | 327 nM | 620 nM | 1.9 |  |  | 
O=c1cc(Cc2cccnc2)oc2ccccc12 | > 10000 nM | > 10000 nM |  |  |  | 
COc1ccc2c(=O)c(Cc3cccnc3)coc2c1 | > 10000 nM | > 10000 nM |  |  |  | 
COc1ccc2c(=O)cc(Cc3cccnc3)oc2c1 | > 10000 nM | > 10000 nM |  |  |  | 
COc1ccc2c(=O)c(Cc3c[nH]cn3)coc2c1 | 109 nM | 1070 nM | 9.8 | 7900 nM | > 10000 nM | 
O=c1c(Cc2c[nH]cn2)coc2ccccc12 | 29.5 nM | 121 nM | 4.1 |  |  | 95%
O=c1cc(Cc2ccncc2)oc2ccccc12 | 222 nM | 1240 nM | 5.6 |  |  | 
O=c1c(Cc2c[nH]cn2)coc2cc(F)ccc12 | 9.7 nM | 94.9 nM | 9.8 | 3100 nM | > 10000 nM | 95%
COc1ccc2c(=O)cc(Cc3ccncc3)oc2c1 | 3600 nM | > 5000 nM |  |  |  | 
O=c1c(Cc2ccncc2)coc2cc(F)ccc12 | 58.1 nM | 317 nM | 5.3 | 5000 nM | 6600 nM | 95%
COc1ccc2c(=O)cc(Cn3ccnc3)oc2c1 | 1600 nM | 2270 nM | 1.4 |  |  | 
O=c1c(Cn2ccnc2)coc2ccccc12 | 180 nM | 522 nM | 2.9 |  |  | 
O=c1cc(Cc2cccnc2)oc2cc(F)ccc12 | > 10000 nM | > 10000 nM |  |  |  | 
O=c1c(Cc2ccncc2)coc2ccccc12 | 88.2 nM | 954 nM | 10.8 | 6100 nM | 4800 nM | 
O=c1cc(Cc2ccncc2)oc2cc(F)ccc12 | 82.7 nM | 643 nM | 7.8 | > 10000 nM | > 10000 nM | 
COc1ccc2c(=O)c(Cc3ccncc3)coc2c1 | 612 nM | 3270 nM | 5 |  |  | 
O=c1cc(Cn2ccnc2)oc2ccccc12 | 253 nM | 500 nM | 2 |  |  | 
